Results reported in ChEMBL document CHEMBL1143506, “Antimalarial activity of 2,4,6-trisubstituted pyrimidines” (Bioorg Med Chem Lett, 2005).
≈ marks a conversion by molar mass, not a printed value.

tested on: Plasmodium falciparum; assay: Minimum inhibitory concentration against schizont maturation of Plasmodium falciparum NF54 ring stage after 40 h; type: functional
How it was run: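 P. falciparum NF-54 culture kept in RPMI-1640 with 25 mM HEPES, 1% D-glucose, 0.23% sodium bicarbonate, 10% heat-inactivated human serum. Sorbitol-synchronized rings (~1% parasitaemia, 3% hematocrit). Compounds at 0.25–50 µg/mL in duplicate wells, 37 °C, candle jar, 36–40 h. Giemsa smears scored microscopically; MIC is the lowest concentration blocking full maturation to schizonts. Pyrimethamine served as reference.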

Structure (SMILES) | MIC [µg/mL]
COc1cccc(-c2cc(-c3ccncc3)nc(N3CCOCC3)n2)c1OC | 1 (≈ 2.64 µM)
COc1cc(OC)cc(-c2cc(-c3ccncc3)nc(N3CCOCC3)n2)c1 | 2 (≈ 5.28 µM)
c1ccc(-c2cc(-c3ccncc3)nc(N3CCOCC3)n2)cc1 | 2 (≈ 6.28 µM)
COc1ccc(-c2cc(-c3ccncc3)nc(N3CCOCC3)n2)c2ccccc12 | 1 (≈ 2.51 µM)
O=[N+]([O-])c1cccc(-c2cc(-c3ccncc3)nc(N3CCOCC3)n2)c1 | 1 (≈ 2.75 µM)
COc1cc(-c2cc(-c3ccncc3)nc(N3CCOCC3)n2)cc(OC)c1OC | 10 (≈ 24.5 µM)
COc1cc(OC)c(-c2cc(-c3ccncc3)nc(N3CCOCC3)n2)cc1OC | 0.5 (≈ 1.22 µM)

More lines, now with the values ahead:

MIC [µg/mL] | Structure (SMILES)
2 (≈ 5.74 µM) | COc1ccc(-c2cc(-c3ccncc3)nc(N3CCOCC3)n2)cc1
2 (≈ 5.74 µM) | COc1cccc(-c2cc(-c3ccncc3)nc(N3CCOCC3)n2)c1
1 (≈ 2.89 µM) | Cc1ccc(-c2cc(-c3ccncc3)nc(N3CCOCC3)n2)cc1C
1 (≈ 3.08 µM) | c1csc(-c2cc(-c3ccncc3)nc(N3CCOCC3)n2)c1
10 (≈ 28.3 µM) | Clc1ccc(-c2cc(-c3ccncc3)nc(N3CCOCC3)n2)cc1
10 (≈ 27.4 µM) | CSc1ccc(-c2cc(-c3ccncc3)nc(N3CCOCC3)n2)cc1
1 (≈ 2.64 µM) | COc1ccc(OC)c(-c2cc(-c3ccncc3)nc(N3CCOCC3)n2)c1
10 (≈ 30.1 µM) | Cc1ccc(-c2cc(-c3ccncc3)nc(N3CCOCC3)n2)cc1
10 (≈ 40.2 µM) | CCc1nc(N)nc(N)c1-c1ccc(Cl)cc1 [PYRIMETHAMINE]
